High-throughput results from PubChem BioAssay.
Wnt bcat act: Wnt/beta-catenin pathway activators, primary screen, cell-based, plate reader, single point; Wnt/beta-catenin reporter cell assay, activator; activation, % at 9.35 µM; 300,000 compounds, 1.2% hits; AID 743398, 2014; in the data active = activation above about 30%, passing the limit was not always enough; inconclusive = no clear call, values can overlap the other calls
MITF act: activators of MITF-driven TRPM1 promoter reporter, primary screen, cell-based, SK-MEL-5, luciferase, single point; SK-MEL-5 TRPM1-promoter luciferase, 24 h; % of positive control, neutral wells = 0; activation, % at 12.5 µM; 300,000 compounds, 0.75% hits; AID 588334, 2011;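 active = mean activation of at least 80% with every replicate also reaching 80%; inconclusive = mean reaches 80% but some replicate falls short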
Vif inh: HIV Vif self-association inhibitors, primary screen, imaging, HEK293T, single point. HEK293T cells, Vif self-association by quenched fluorescence, 24 h. inhibition, % at 7.49 µM. 340,000 compounds, 0.35% hits; in the data active = inhibition above about 50%, passing the limit was not always enough; inconclusive = no clear call, values can overlap the other calls; inactive = below about 31%
esBAF inh: Bmi1 luciferase reporter increase in mESCs, primary screen, esBAF inhibitor project, mouse ES cells, Bmi1 luciferase knock-in, single point. 24 h; 100% = twice the neutral-well signal. reporter increase, % at 12.5 µM. 350,000 compounds, 2% hits. AID 602393, 2012; in the data active = activation above about 40%; inconclusive = no clear call, values can overlap the other calls;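 also: a rise in the Bmi1 reporter signal indicates esBAF inhibition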
Xi reactivation: activators of inactive X chromosome reactivation, primary screen, imaging, XiGFP fibroblasts, GFP high-content imaging, set 2 | 360,000 compounds, 0.055% hits | XiGFP mouse fibroblasts, % GFP-positive cells imaging, 3 d; cells co-treated with 5-aza-dC sensitizer; scaled so ellipticine positive control = 100% | activation, % at 7.58 µM;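 active = mean normalized replicate activation at least 10% and every replicate at or above 10%; inconclusive = only one of the two criteria met; inactive = mean below 10% and not all replicates reach 10%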
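assay system = SV40-immortalized XiGFP fibroblast cells, line 68-5-11 | buffer or medium = DMEM plus 5-aza-dC sensitizer | doses = single-point pinned compound dosing | times = 3-day compound exposure, then 15 min fixation at room temperature | benchmarks = positive control ellipticine, 6 µM final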
Large screens that a line does not name were inactive; ! = a repeat was not active. In the library only some 2.6% were active in any assay of this set; here they are far more common.

CC(C)Nc1nc(Cl)nc(Nc2ccccc2)n1	esBAF inh 61
COc1ccc2nc(/N=C(\N)NC(=O)C(C)(C)C)nc(C)c2c1	esBAF inh 48 (no result: Wnt bcat act, Vif inh, Xi reactivation)
CN1CCN(C(=S)c2ccc(OCC(=O)Nc3cccc(C(F)(F)F)c3)cc2)CC1	Vif inh 54 (no result: Wnt bcat act, Xi reactivation)
COc1ccc(CN(C)C[C@@H]2Oc3ccc(NC(=O)Nc4ccc5c(c4)OCO5)cc3C(=O)N([C@H](C)CO)C[C@@H]2C)cc1	none (no result: Wnt bcat act, MITF act, Vif inh)
C=C(C)c1sc(-c2ccccc2)nc1C	none (no result: MITF act, Vif inh, esBAF inh)
COCCn1c(C)cc(/C=N/NC(=O)c2cc3ccccc3cc2O)c1C	esBAF inh 46.7 (no result: Wnt bcat act, Xi reactivation)
O=C(CSc1nnc(NC(=O)c2ccccc2[N+](=O)[O-])s1)NC1CCCC1	none
CN1c2ccc(-c3ccc(F)cc3)cc2[C@@H]2[C@@H](CCN2C(=O)CC2CC2)[C@H]1CO	none (no result: Wnt bcat act, MITF act, Vif inh, esBAF inh)
CCC(C)(C)C1CCc2[nH]nc(C(=O)NC3CCCCC3)c2C1 (configuration not stated)	esBAF inh 58
CC(=O)Nc1ccc(NC(=O)c2cc(=O)c3ccccc3o2)cc1	none
O=C(c1ccc2c(c1)OCO2)N1CCc2ccccc21	none
Cc1ccc(Nc2ncc3c(n2)CC(C)CC3=O)c(C)c1 (configuration not stated)	Wnt bcat act 52 (no result: MITF act, esBAF inh)
Cc1c(C(=O)Nc2nnc(C3CC3)s2)oc2c(Cl)cccc12	none (no result: esBAF inh)
COc1ccc2nc(/N=C(\N)NC(=O)N3c4ccccc4Sc4ccccc43)nc(C)c2c1	none (no result: esBAF inh)
Cc1ccc(NC(=O)N2C(=O)C3(OCCO3)c3ccccc32)cc1	esBAF inh 58 (no result: Wnt bcat act, Vif inh, Xi reactivation)
CC(=O)COC(=O)c1ccc2noc(-c3ccccc3)c2c1	none
COc1ccc(NC(=O)N(C)C[C@@H]2Oc3ccc(NC(=O)NC(C)C)cc3CC(=O)N([C@H](C)CO)C[C@H]2C)cc1	none (no result: Wnt bcat act, MITF act, Vif inh)
Cn1c(=NC(=O)c2ccccc2[N+](=O)[O-])sc2cccc(F)c21	Wnt bcat act inconclusive, MITF act 100
CC(C)NC(=O)Nc1ccc2c(c1)C(=O)N([C@@H](C)CO)C[C@@H](C)[C@H](CN(C)Cc1ccc(C(F)(F)F)cc1)O2	none (no result: Wnt bcat act, MITF act, Vif inh)
CCOC(=O)C1(Cc2cccc(OC)c2)CCCN(C(=O)c2ccc(OC)o2)C1 (configuration not stated)	Wnt bcat act inconclusive, MITF act 88, esBAF inh 80
O=C/C(=C\Nc1ccccn1)c1nc2cc(Cl)ccc2o1	Vif inh 61, esBAF inh 47 (no result: Xi reactivation)
CCOC(=O)c1sc(SC)c2c1CCC/C2=N/OC	none
Cc1nnc(SCCn2c(N(C)Cc3ccccc3)nc3c2c(=O)[nH]c(=O)n3C)s1	Vif inh 62 (no result: MITF act)
CC(=O)Nc1cccc(N/C=C(\C=O)c2nc3ccccc3o2)c1	esBAF inh 58
Cn1c(=O)c2cn(-c3ccccc3)cc2n(C)c1=O	none (no result: Xi reactivation)
CCCNC(=O)N1C[C@@H](C)[C@H](OC)CN(C)C(=O)c2cc(NC(=O)CC)ccc2OC[C@@H]1C	none (no result: Wnt bcat act, MITF act, Vif inh)
CCOC(=O)c1nn(-c2ccc3ccccc3c2)cc1O	Wnt bcat act inconclusive, MITF act 133, esBAF inh 51, Xi reactivation 17
CC(=O)c1ccc(NC(=O)c2sc3nc(C)c(C)c(C)c3c2N)cc1	esBAF inh inconclusive
O=C(CCN1C(=O)c2ccccc2C1=O)N1CCOCC1	none (no result: Xi reactivation)
COc1ccc(S(=O)(=O)N[C@@H]2CC[C@@H](CCNC(=O)Cc3ccccn3)O[C@@H]2CO)cc1	none (no result: Wnt bcat act, MITF act, Vif inh)
OC[C@H]1[C@@H](c2ccccc2)C2(CN(Cc3ccccc3)C2)N1Cc1ccncc1	none (no result: Wnt bcat act, MITF act, Vif inh, esBAF inh)
CCOC(=O)c1[nH]c2ccc(F)cc2c1NC(=O)c1ccccc1C(=O)O	esBAF inh 54
COc1ccccc1C(=O)Nc1nnc(SCC(=O)NC2CCCC2)s1	MITF act 91 (no result: Wnt bcat act, Xi reactivation)
C[C@@H]1CN([C@H](C)CO)C(=O)c2cc(NS(=O)(=O)c3cccs3)ccc2O[C@H]1CN(C)Cc1ccc(Cl)c(Cl)c1	none (no result: Wnt bcat act, MITF act, Vif inh)
CC(=O)c1ccc(-c2ccc(C(=O)NCC(c3ccco3)N(C)C)o2)cc1 (configuration not stated)	esBAF inh 80
Cc1ccc(C)c(NC(=O)CN(C)C(=O)c2cccc(S(=O)(=O)N3CCN(Cc4ccccc4)CC3)c2)c1	none
CCS(=O)(=O)N1[C@@H](CO)[C@H](c2ccccc2)C12CN(C(=O)C1CC1)C2	none (no result: Wnt bcat act, MITF act, Vif inh, esBAF inh)
Cc1ccc(C(=O)NC(C)CCc2ccccc2)cc1S(=O)(=O)N1CCOCC1 (configuration not stated)	none
O=C(Nc1ccc2c(c1)OCO2)c1ccc(Br)c(S(=O)(=O)N2CCCC2)c1	none (no result: MITF act, Xi reactivation)
CCn1c(C)cc(C(=O)CN2C(=O)c3ccccc3S2(=O)=O)c1C	none
Cc1ccc2nc(SCC(=O)c3cc(C)n(C)c3C)[nH]c2c1	none (no result: Wnt bcat act, esBAF inh, Xi reactivation)
c1ccc(Nc2nnc(-c3cccc4ccccc34)o2)cc1	Wnt bcat act 38 (no result: MITF act, esBAF inh)
C[C@H]1CN([C@@H](C)CO)C(=O)c2cccc(NC(=O)C3CCCCC3)c2O[C@H]1CN(C)C	none (no result: Wnt bcat act, MITF act, Vif inh)
COc1ccc(-c2coc3cc(O)ccc3c2=O)cc1	Wnt bcat act 47, Vif inh 57
Cc1ccc(Sc2cc(C)nc(-c3ccccn3)n2)cc1	Wnt bcat act 33 (no result: MITF act, esBAF inh)
